# Results reported in ChEMBL document CHEMBL1154713, “Molecular iodine promoted synthesis of new pyrazolo[3,4-d]pyrimidine derivatives as potential antibacterial agents” (2010).
# Columns and labels:
# Type in all cases: functional
# Bacillus subtilis [1] = test: Antibacterial activity against Bacillus subtilis PTCC 1365 at 100 ug/ml after 24 hrs by disk diffusion sensitivity assay; conditions: PTCC 1365, 24 h, read-out: IZ
# Summary of the method: (§1)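 Disc diffusion on Mueller–Hinton agar poured 5 mm deep, swabbed with 1.2 × 10⁸ CFU/mL bacterial suspension (0.5 McFarland). Compounds dissolved in DMF, diluted with ethanol to 100–600 µg/mL solutions, loaded onto 6.25 mm filter-paper discs. Discs placed in triplicate, incubated 24 h at 37 °C. Average inhibition zone reported, maximum across concentrations shown. Streptomycin used as standard.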
# [2] = Antibacterial activity against Escherichia coli HB101 BA 7601C at 100 ug/ml after 24 hrs by disk diffusion sensitivity assay; conditions: read-out: IZ; summary of the method: as §1
# Pseudomonas aeruginosa [3] = test: Antibacterial activity against Pseudomonas aeruginosa PTCC 1431 at 100 ug/ml after 24 hrs by disk diffusion sensitivity assay; conditions: PTCC 1431, 24 h, read-out: IZ; summary of the method: as §1
# Staphylococcus aureus [4] = test: Antibacterial activity against Staphylococcus aureus PTCC 1074 at 100 ug/ml after 24 hrs by disk diffusion sensitivity assay; conditions: PTCC 1074, 24 h, read-out: IZ; summary of the method: as §1
# [5] = Antibacterial activity against Escherichia coli HB101 BA 7601C at 400 ug/ml after 24 hrs by disk diffusion sensitivity assay; conditions: read-out: IZ; summary of the method: as §1
# Pseudomonas aeruginosa [6] = test: Antibacterial activity against Pseudomonas aeruginosa PTCC 1431 at 400 ug/ml after 24 hrs by disk diffusion sensitivity assay; conditions: PTCC 1431, 24 h, read-out: IZ; summary of the method: as §1
# Staphylococcus aureus [7] = test: Antibacterial activity against Staphylococcus aureus PTCC 1074 at 400 ug/ml after 24 hrs by disk diffusion sensitivity assay; conditions: PTCC 1074, 24 h, read-out: IZ; summary of the method: as §1
# Bacillus subtilis [8] = test: Antibacterial activity against Bacillus subtilis PTCC 1365 at 400 ug/ml after 24 hrs by disk diffusion sensitivity assay; conditions: PTCC 1365, 24 h, read-out: IZ; summary of the method: as §1
# Bacillus subtilis [9] = test: Antibacterial activity against Bacillus subtilis PTCC 1365 at 300 ug/ml after 24 hrs by disk diffusion sensitivity assay; conditions: PTCC 1365, 24 h, read-out: IZ; summary of the method: as §1
# [10] = Antibacterial activity against Escherichia coli HB101 BA 7601C at 300 ug/ml after 24 hrs by disk diffusion sensitivity assay; conditions: read-out: IZ; summary of the method: as §1
# Pseudomonas aeruginosa [11] = test: Antibacterial activity against Pseudomonas aeruginosa PTCC 1431 at 300 ug/ml after 24 hrs by disk diffusion sensitivity assay; conditions: PTCC 1431, 24 h, read-out: IZ; summary of the method: as §1
# Staphylococcus aureus [12] = test: Antibacterial activity against Staphylococcus aureus PTCC 1074 at 300 ug/ml after 24 hrs by disk diffusion sensitivity assay; conditions: PTCC 1074, 24 h, read-out: IZ; summary of the method: as §1
# Bacillus subtilis [13] = test: Antibacterial activity against Bacillus subtilis PTCC 1365 at 200 ug/ml after 24 hrs by disk diffusion sensitivity assay; conditions: PTCC 1365, 24 h, read-out: IZ; summary of the method: as §1
# [14] = Antibacterial activity against Escherichia coli HB101 BA 7601C at 200 ug/ml after 24 hrs by disk diffusion sensitivity assay; conditions: read-out: IZ; summary of the method: as §1
# Pseudomonas aeruginosa [15] = test: Antibacterial activity against Pseudomonas aeruginosa PTCC 1431 at 200 ug/ml after 24 hrs by disk diffusion sensitivity assay; conditions: PTCC 1431, 24 h, read-out: IZ; summary of the method: as §1
# Staphylococcus aureus [16] = test: Antibacterial activity against Staphylococcus aureus PTCC 1074 at 200 ug/ml after 24 hrs by disk diffusion sensitivity assay; conditions: PTCC 1074, 24 h, read-out: IZ; summary of the method: as §1
# Bacillus subtilis [17] = test: Antibacterial activity against Bacillus subtilis PTCC 1365 at 500 ug/ml after 24 hrs by disk diffusion sensitivity assay; conditions: PTCC 1365, 24 h, read-out: IZ; summary of the method: as §1
# [18] = Antibacterial activity against Escherichia coli HB101 BA 7601C at 500 ug/ml after 24 hrs by disk diffusion sensitivity assay; conditions: read-out: IZ; summary of the method: as §1
# Pseudomonas aeruginosa [19] = test: Antibacterial activity against Pseudomonas aeruginosa PTCC 1431 at 500 ug/ml after 24 hrs by disk diffusion sensitivity assay; conditions: PTCC 1431, 24 h, read-out: IZ; summary of the method: as §1
# Staphylococcus aureus [20] = test: Antibacterial activity against Staphylococcus aureus PTCC 1074 at 500 ug/ml after 24 hrs by disk diffusion sensitivity assay; conditions: PTCC 1074, 24 h, read-out: IZ; summary of the method: as §1
# [21] = Antibacterial activity against Escherichia coli HB101 BA 7601C at 10 ug/ml after 24 hrs by disk diffusion sensitivity assay; conditions: read-out: IZ
# Pseudomonas aeruginosa [22] = test: Antibacterial activity against Pseudomonas aeruginosa PTCC 1431 at 10 ug/ml after 24 hrs by disk diffusion sensitivity assay; conditions: PTCC 1431, 24 h, read-out: IZ
# Staphylococcus aureus [23] = test: Antibacterial activity against Staphylococcus aureus PTCC 1074 at 10 ug/ml after 24 hrs by disk diffusion sensitivity assay; conditions: PTCC 1074, 24 h, read-out: IZ
# Bacillus subtilis [24] = test: Antibacterial activity against Bacillus subtilis PTCC 1365 at 10 ug/ml after 24 hrs by disk diffusion sensitivity assay; conditions: PTCC 1365, 24 h, read-out: IZ
structure (smiles),measurement,setting,value
O=c1[nH]c(-c2ccc(Br)cc2)nc2c1cnn2-c1ccc([N+](=O)[O-])cc1[N+](=O)[O-],zone of inhibition at 100 µg/mL,Bacillus subtilis [1],9 mm
same,zone of inhibition at 100 µg/mL,[2],17 mm
same,zone of inhibition at 100 µg/mL,Pseudomonas aeruginosa [3],10 mm
same,zone of inhibition at 100 µg/mL,Staphylococcus aureus [4],9 mm
O=c1[nH]c(-c2ccc(Cl)cc2)nc2c1cnn2-c1ccc([N+](=O)[O-])cc1[N+](=O)[O-],zone of inhibition at 400 µg/mL,[5],10.5 mm
same,zone of inhibition at 400 µg/mL,Pseudomonas aeruginosa [6],8 mm
same,zone of inhibition at 400 µg/mL,Staphylococcus aureus [7],8.5 mm
same,zone of inhibition at 400 µg/mL,Bacillus subtilis [8],15 mm
O=c1[nH]c(-c2ccc([N+](=O)[O-])cc2)nc2c1cnn2-c1ccc([N+](=O)[O-])cc1[N+](=O)[O-],zone of inhibition at 300 µg/mL,Bacillus subtilis [9],9 mm
same,zone of inhibition at 300 µg/mL,[10],9 mm
same,zone of inhibition at 300 µg/mL,Pseudomonas aeruginosa [11],13.5 mm
same,zone of inhibition at 300 µg/mL,Staphylococcus aureus [12],8.5 mm
Cc1ccc(-c2nc3c(cnn3-c3ccc([N+](=O)[O-])cc3[N+](=O)[O-])c(=O)[nH]2)cc1,zone of inhibition at 200 µg/mL,Bacillus subtilis [13],9 mm
same,zone of inhibition at 200 µg/mL,[14],9 mm
same,zone of inhibition at 200 µg/mL,Pseudomonas aeruginosa [15],7.5 mm
same,zone of inhibition at 200 µg/mL,Staphylococcus aureus [16],13 mm
COc1ccc(-c2nc3c(cnn3-c3ccc([N+](=O)[O-])cc3[N+](=O)[O-])c(=O)[nH]2)cc1,zone of inhibition at 100 µg/mL,Bacillus subtilis [1],10 mm
same,zone of inhibition at 100 µg/mL,[2],9.5 mm
same,zone of inhibition at 100 µg/mL,Pseudomonas aeruginosa [3],12.5 mm
same,zone of inhibition at 100 µg/mL,Staphylococcus aureus [4],10 mm
O=c1[nH]c(-c2cccc(O)c2)nc2c1cnn2-c1ccc([N+](=O)[O-])cc1[N+](=O)[O-],zone of inhibition at 500 µg/mL,Bacillus subtilis [17],12 mm
same,zone of inhibition at 500 µg/mL,[18],12 mm
same,zone of inhibition at 500 µg/mL,Pseudomonas aeruginosa [19],9.5 mm
same,zone of inhibition at 500 µg/mL,Staphylococcus aureus [20],16 mm
O=c1[nH]c(-c2ccccc2)nc2c1cnn2-c1ccc([N+](=O)[O-])cc1[N+](=O)[O-],zone of inhibition at 400 µg/mL,[5],15 mm
same,zone of inhibition at 400 µg/mL,Pseudomonas aeruginosa [6],9.5 mm
same,zone of inhibition at 400 µg/mL,Staphylococcus aureus [7],9 mm
same,zone of inhibition at 400 µg/mL,Bacillus subtilis [8],10 mm
O=c1[nH]c(-c2cccc([N+](=O)[O-])c2)nc2c1cnn2-c1ccc([N+](=O)[O-])cc1[N+](=O)[O-],zone of inhibition at 400 µg/mL,[5],8 mm
same,zone of inhibition at 400 µg/mL,Pseudomonas aeruginosa [6],9 mm
same,zone of inhibition at 400 µg/mL,Staphylococcus aureus [7],15 mm
same,zone of inhibition at 400 µg/mL,Bacillus subtilis [8],11 mm
O=c1[nH]c(-c2ccccc2O)nc2c1cnn2-c1ccc([N+](=O)[O-])cc1[N+](=O)[O-],zone of inhibition at 500 µg/mL,Bacillus subtilis [17],9 mm
same,zone of inhibition at 500 µg/mL,[18],7 mm
same,zone of inhibition at 500 µg/mL,Pseudomonas aeruginosa [19],16 mm
same,zone of inhibition at 500 µg/mL,Staphylococcus aureus [20],9 mm
COc1cccc(-c2nc3c(cnn3-c3ccc([N+](=O)[O-])cc3[N+](=O)[O-])c(=O)[nH]2)c1,zone of inhibition at 100 µg/mL,Bacillus subtilis [1],8 mm
same,zone of inhibition at 100 µg/mL,[2],11.5 mm
same,zone of inhibition at 100 µg/mL,Pseudomonas aeruginosa [3],12.5 mm
same,zone of inhibition at 100 µg/mL,Staphylococcus aureus [4],9 mm
CN[C@@H]1[C@H](O[C@H]2[C@H](O[C@H]3[C@H](O)[C@@H](O)[C@H](N=C(N)N)[C@@H](O)[C@@H]3N=C(N)N)O[C@@H](C)[C@]2(O)C=O)O[C@@H](CO)[C@H](O)[C@H]1O [STREPTOMYCIN],zone of inhibition at 10 µg/mL,[21],17 mm
same,zone of inhibition at 10 µg/mL,Pseudomonas aeruginosa [22],10 mm
same,zone of inhibition at 10 µg/mL,Staphylococcus aureus [23],15 mm
same,zone of inhibition at 10 µg/mL,Bacillus subtilis [24],10 mm
